Test [1] relates to Trichoderma viride. As to the kind of experiment: Fungicidal activity against Hypocrea rufa CECT 2423 assessed as inhibition of radial mycelial growth at 100 ug/mL after 4 days. The settings on record: CECT 2423, 96 h, read-out: GI. In kind it is functional. The gist of the method: (§1)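 Compounds in acetone incorporated into PDA at 100 µg/mL. Acetone-only plates were the negative control, and benomyl at 2.5 µg/mL was the positive control. Plates were inoculated with spores from 7-day-old PDA cultures and incubated at 28 °C for 4 days (6 days for R. necatrix and V. dahliae). Radial mycelial growth was measured and % inhibition calculated against the control. Triplicate determinations, mean ± SD, ANOVA/LSD.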

The test system of test [2] is Colletotrichum coccodes. As to the kind of experiment: Fungicidal activity against Colletotrichum coccodes CCM 327 assessed as inhibition of radial mycelial growth at 100 ug/mL after 4 days. In kind it is functional. The settings on record: CCM 327, 96 h, read-out: GI. The gist of the method: as §1
Test [3] relates to Alternaria alternata. Kind of test: Fungicidal activity against Alternaria tenuis CECT 2662 assessed as inhibition of radial mycelial growth at 100 ug/mL after 4 days. Format: functional. The settings on record: CECT 2662, 96 h, read-out: GI. In outline:
as §1

The subject of test [4] is Verticillium dahliae. Kind of test: Fungicidal activity against Verticillium dahliae CCM 269 assessed as inhibition of radial mycelial growth at 100 ug/mL after 6 days. Format: functional. The settings on record: CCM 269, 144 h, read-out: GI. In outline: as §1
Test [5] deals with Fusarium culmorum. As to the kind of experiment: Fungicidal activity against Fusarium culmorum CCM 172 assessed as inhibition of radial mycelial growth at 100 ug/mL after 4 days. Format: functional. The settings on record: CCM 172, 96 h, read-out: GI. The gist of the method:
as §1

For test [6], the system named is Geotrichum candidum. Kind of test: Fungicidal activity against Galactomyces geotrichum CCM 245 assessed as inhibition of radial mycelial growth at 100 ug/mL after 4 days. In kind it is functional. The settings on record: CCM 245, 96 h, read-out: GI. In outline:
as §1

Test [7] relates to Penicillium italicum. Kind of test: Fungicidal activity against Penicillium italicum CECT 2294 assessed as inhibition of radial mycelial growth at 100 ug/mL after 4 days. In kind it is functional. The settings on record: CECT 2294, 96 h, read-out: GI. In outline:
as §1

Test [8] deals with Fusarium oxysporum f. sp. gladioli. Kind of test: Fungicidal activity against Fusarium oxysporum f. sp. gladioli CCM 233 assessed as inhibition of radial mycelial growth at 100 ug/mL after 4 days. The settings on record: CCM 233, 96 h, read-out: GI. In kind it is functional. In outline: as §1
The test system of test [9] is Oncopeltus fasciatus. As to the kind of experiment: Insecticidal activity against Oncopeltus fasciatus third-instar nymphs reared on diet based on sunflower seeds assessed as insect mortality at 5 to 10 ug/cm2 relative to untreated control. In kind it is functional, organism-based.
The subject of test [10] is Fusarium oxysporum f. sp. niveum. Kind of test: Fungicidal activity against Fusarium oxysporum f. sp. niveum CCM 259 assessed as inhibition of radial mycelial growth at 100 ug/mL after 4 days. In kind it is functional. The settings on record: CCM 259, 96 h, read-out: GI. In outline: as §1
Test [11] deals with Trichothecium roseum. Kind of test: Fungicidal activity against Trichothecium roseum CECT 2410 assessed as inhibition of radial mycelial growth at 100 ug/mL after 4 days. The settings on record: CECT 2410, 96 h, read-out: GI. In kind it is functional. In outline: as §1
In test [12] the test system is Aspergillus parasiticus. Kind of test: Fungicidal activity against Aspergillus parasiticus CECT 2681 assessed as inhibition of radial mycelial growth at 100 ug/mL after 4 days. In kind it is functional. The settings on record: CECT 2681, 96 h, read-out: GI. In outline: as §1
The test system of test [13] is Colletotrichum gloeosporioides. Kind of test: Fungicidal activity against Colletotrichum gloeosporioides CECT 2859 assessed as inhibition of radial mycelial growth at 100 ug/mL after 4 days. Format: functional. The settings on record: CECT 2859, 96 h, read-out: GI. In outline:
as §1

For test [14], the system named is Fusarium oxysporum f. sp. gladioli. Kind of test: Fungicidal activity against Fusarium oxysporum f. sp. gladioli CCM 233 assessed as inhibition of radial mycelial growth at 2.5 ug/mL after 4 days. In kind it is functional. The settings on record: CCM 233, 96 h, read-out: GI. The gist of the method: (§2)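 Benomyl added to PDA at 2.5 µg/mL; acetone-only PDA plates served as controls. Plates were inoculated with spores from seven-day-old PDA cultures of each fungus and incubated at 28 °C for 4 days. Radial mycelial growth was measured and % inhibition was calculated against control-plate growth. Three independent determinations; means ± SD; ANOVA with LSD test.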

The subject of test [15] is Fusarium culmorum. As to the kind of experiment: Fungicidal activity against Fusarium culmorum CCM 172 assessed as inhibition of radial mycelial growth at 2.5 ug/mL after 4 days. The settings on record: CCM 172, 96 h, read-out: GI. In kind it is functional. The gist of the method:
as §2

Test [16] deals with Colletotrichum coccodes. As to the kind of experiment: Fungicidal activity against Colletotrichum coccodes CCM 327 assessed as inhibition of radial mycelial growth at 2.5 ug/mL after 4 days. Format: functional. The settings on record: CCM 327, 96 h, read-out: GI. In outline: as §2
In test [17] the test system is Penicillium italicum. Kind of test: Fungicidal activity against Penicillium italicum CECT 2294 assessed as inhibition of radial mycelial growth at 2.5 ug/mL after 4 days. In kind it is functional. The settings on record: CECT 2294, 96 h, read-out: GI. In outline: as §2
For test [18], the system named is Trichothecium roseum. Kind of test: Fungicidal activity against Trichothecium roseum CECT 2410 assessed as inhibition of radial mycelial growth at 2.5 ug/mL after 4 days. In kind it is functional. The settings on record: CECT 2410, 96 h, read-out: GI. The gist of the method: as §2
For test [19], the system named is Verticillium dahliae. Kind of test: Fungicidal activity against Verticillium dahliae CCM 269 assessed as inhibition of radial mycelial growth at 2.5 ug/mL after 6 days. In kind it is functional. The settings on record: CCM 269, 144 h, read-out: GI. The gist of the method:
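Benomyl added to PDA at 2.5 µg/mL; acetone-only PDA plates served as controls. Plates were inoculated with spores from seven-day-old PDA cultures and incubated at 28 °C for 6 days. Radial mycelial growth was measured and % inhibition was calculated relative to control plates. Three independent determinations; means ± SD; ANOVA with LSD test.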

Test [20] relates to Aspergillus parasiticus. Kind of test: Fungicidal activity against Aspergillus parasiticus CECT 2681 assessed as inhibition of radial mycelial growth at 2.5 ug/mL after 4 days. In kind it is functional. The settings on record: CECT 2681, 96 h, read-out: GI. In outline: as §2
Test [21] relates to Phytophthora citrophthora. Kind of test: Fungicidal activity against Phytophthora citrophthora assessed as inhibition of radial mycelial growth at 2.5 ug/mL after 4 days. In kind it is functional. The settings on record: 96 h, read-out: GI. In outline:
as §2

In test [22] the test system is Colletotrichum gloeosporioides. As to the kind of experiment: Fungicidal activity against Colletotrichum gloeosporioides CECT 2859 assessed as inhibition of radial mycelial growth at 2.5 ug/mL after 4 days. In kind it is functional. The settings on record: CECT 2859, 96 h, read-out: GI. In outline: as §2
Test [23] deals with Trichoderma viride. As to the kind of experiment: Fungicidal activity against Hypocrea rufa CECT 2423 assessed as inhibition of radial mycelial growth at 2.5 ug/mL after 4 days. The settings on record: CECT 2423, 96 h, read-out: GI. In kind it is functional. The gist of the method:
as §2

Test [24] deals with Alternaria alternata. As to the kind of experiment: Fungicidal activity against Alternaria tenuis CECT 2662 assessed as inhibition of radial mycelial growth at 2.5 ug/mL after 4 days. The settings on record: CECT 2662, 96 h, read-out: GI. In kind it is functional. In outline: as §2
Test [25] relates to Fusarium oxysporum f. sp. niveum. As to the kind of experiment: Fungicidal activity against Fusarium oxysporum f. sp. niveum CCM 259 assessed as inhibition of radial mycelial growth at 2.5 ug/mL after 4 days. In kind it is functional. The settings on record: CCM 259, 96 h, read-out: GI. In outline: as §2
Test [26] deals with Geotrichum candidum. Kind of test: Fungicidal activity against Galactomyces geotrichum CCM 245 assessed as inhibition of radial mycelial growth at 2.5 ug/mL after 4 days. Format: functional. The settings on record: CCM 245, 96 h, read-out: GI. The gist of the method:
as §2

Test [27] concerns Oncopeltus fasciatus. As to the kind of experiment: Insecticidal activity against Oncopeltus fasciatus third-instar nymphs reared on diet based on sunflower seeds assessed as insect mortality at 7.5 ug/cm2 relative to untreated control. In kind it is functional.
Test [28] concerns Oncopeltus fasciatus. Kind of test: Insecticidal activity against Oncopeltus fasciatus third-instar nymphs reared on diet based on sunflower seeds assessed as insect mortality at 5 ug/cm2 relative to untreated control. In kind it is functional.

The source made the active and inactive calls. No cut-off for these calls is given here.

On to `CC1=C(C2CC2)OC2CCCN2C1=O` (stereo unspecified), for which the inhibition of growth at 100 µg/mL in the test with Trichoderma viride [1] is 0%; in the test with Colletotrichum coccodes [2] it was 37.8%; with Alternaria alternata [3] it was 23.9%; in the test with Verticillium dahliae [4], 65.4%; in the test with Fusarium culmorum [5] it was 38.9%; in the test with Geotrichum candidum [6], 0%. For the same compound, the inhibition of growth at 100 µg/mL is 23.6% in the test on Penicillium italicum [7]; 24.1% in [8]; 26.2% in test [10]; 0% in the test on Trichothecium roseum [11]; 11.3% in the test on Aspergillus parasiticus [12]; 11.8% in test [13]. Also, the outcome in the test on Oncopeltus fasciatus [9] was inactive.

As for `CCCCCCCC(=O)C(C)C(=O)N1CCCC1=O` (stereo unspecified), the inhibition of growth at 100 µg/mL with Trichoderma viride [1] is 21.1%; in the test on Colletotrichum coccodes [2] it was 52%; with Alternaria alternata [3] it was 47.5%; in the test with Verticillium dahliae [4] it was 56.2%; with Fusarium culmorum [5] it was 18.1%; with Geotrichum candidum [6], 24.4%. Further, the inhibition of growth at 100 µg/mL was found to be 8.6% with Penicillium italicum [7]; 26.8% in test [8]; 21% in test [10]; 49.5% in the test on Trichothecium roseum [11]; 31.7% in the test with Aspergillus parasiticus [12]; 35.6% in [13]. Moreover, the outcome in the test with Oncopeltus fasciatus [9] was inactive.

Regarding `CCCCNC(=O)n1c(NC(=O)OC)nc2ccccc21` [BENOMYL], the inhibition of growth at 2.5 µg/mL came out at 11.1% in [14]; 87% in the test with Fusarium culmorum [15]; 100% with Colletotrichum coccodes [16]; 100% in the test with Penicillium italicum [17]; 100% in the test on Trichothecium roseum [18]; 100% in the test with Verticillium dahliae [19]. For the same compound, the inhibition of growth at 2.5 µg/mL turned out to be 100% with Aspergillus parasiticus [20]; 100% in [21]; 100% in [22]; 100% with Trichoderma viride [23]; 0% with Alternaria alternata [24]; 100% in [25]. The inhibition of growth at 2.5 µg/mL in the test on Geotrichum candidum [26] was 0%.

Take `CC(C(=O)C(C)(C)C(=O)N1CCCC1)c1cccc(Oc2ccccc2)c1` (stereo unspecified): the inhibition of growth at 100 µg/mL was found to be 38.7% in the test with Trichoderma viride [1]; 55.7% with Colletotrichum coccodes [2]; 55.2% in the test with Alternaria alternata [3]; 22.7% in the test with Verticillium dahliae [4]; 16.3% in the test with Fusarium culmorum [5]; 11.7% in the test with Geotrichum candidum [6]. Also, the inhibition of growth at 100 µg/mL is 17.8% in the test with Penicillium italicum [7]; 34.8% in test [8]; 36.9% in test [10]; 53.2% in the test on Trichothecium roseum [11]; 37.9% in the test on Aspergillus parasiticus [12]; 62.2% in [13]. In the test with Oncopeltus fasciatus [9], the outcome was inactive.

What is called mortality is the share of the test organisms that died. On to `CCCCCCCC(=O)N1CC=CC1`, for which the inhibition of growth at 100 µg/mL with Trichoderma viride [1] is 38%; in the test with Colletotrichum coccodes [2], 76.7%; in the test on Alternaria alternata [3], 51.4%; in the test on Verticillium dahliae [4], 39.6%; in the test with Fusarium culmorum [5], 24.5%; with Geotrichum candidum [6] it was 0%. For the same compound, the inhibition of growth at 100 µg/mL in the test with Penicillium italicum [7] amounted to 31.2%; in test [8] it was 38.5%; in [10], 30.5%; in the test on Trichothecium roseum [11] it was 34.3%; with Aspergillus parasiticus [12], 19.3%; in test [13], 35.4%. Also, in the test with Oncopeltus fasciatus [27], the mortality at 7.5 µg/cm2 was determined as 100%. Further, the mortality at 5 µg/cm2 in the test on Oncopeltus fasciatus [28] worked out at 20%.

The values are drawn from ChEMBL document CHEMBL3045005, “Synthesis and biological evaluation of new analogues of the active fungal metabolites N-(2-methyl-3-oxodecanoyl)-2-pyrroline and N-(2-methyl-3-oxodec-8-enoyl)-2-pyrroline (II)” (2000).
